Data on nine molecules can be found in ChEMBL document CHEMBL1127462, “Novel dual inhibitors of 5-lipoxygenase and thromboxane A2 synthetase: synthesis and structure-activity relationships of 3-pyridylmethyl-substituted 2-amino-6-hydroxybenzothiazole derivatives” (J Med Chem, 1994).

SMILES strings stand for the structures.

For the first test, the target named is T1, Polyunsaturated fatty acid 5-lipoxygenase (Rattus norvegicus, UniProt P12527).
T1 sequence (P12527 whole entry): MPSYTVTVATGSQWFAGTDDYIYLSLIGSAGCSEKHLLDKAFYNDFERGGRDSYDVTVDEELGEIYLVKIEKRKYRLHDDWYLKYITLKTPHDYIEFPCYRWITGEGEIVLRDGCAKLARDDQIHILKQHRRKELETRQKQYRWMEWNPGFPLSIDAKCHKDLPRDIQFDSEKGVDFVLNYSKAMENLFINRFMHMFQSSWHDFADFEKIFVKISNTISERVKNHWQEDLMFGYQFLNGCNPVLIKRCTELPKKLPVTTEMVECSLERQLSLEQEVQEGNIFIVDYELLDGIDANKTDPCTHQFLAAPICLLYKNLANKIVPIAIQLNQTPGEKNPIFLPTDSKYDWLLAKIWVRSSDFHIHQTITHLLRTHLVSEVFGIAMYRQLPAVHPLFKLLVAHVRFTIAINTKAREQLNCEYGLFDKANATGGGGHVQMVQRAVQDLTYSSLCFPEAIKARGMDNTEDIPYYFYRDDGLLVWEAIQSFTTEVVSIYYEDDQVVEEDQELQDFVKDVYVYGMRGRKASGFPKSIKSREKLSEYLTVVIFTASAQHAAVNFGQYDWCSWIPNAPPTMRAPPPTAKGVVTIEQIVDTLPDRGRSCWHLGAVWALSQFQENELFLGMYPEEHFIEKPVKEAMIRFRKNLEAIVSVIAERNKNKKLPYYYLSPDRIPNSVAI
The experiment in a line: Inhibitory activity against the production of leukotriene B4 (LTB4) in glycogen-induced peritoneal cells of rat. In kind it is functional. Summed up:
(§1)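 Peritoneal leukocytes elicited in male F344 rats by ip 6% glycogen, suspended in Ca/Mg-free HBSS (5 × 10⁶ cells/mL). Cells preincubated 5 min at 37 °C with compound or vehicle (0.1% DMSO/0.1% BSA), stimulated with A23187 (4 μM, 10 min, 37 °C), stopped with BW755C. LTB₄, TXB₂ and PGE₂ in supernatant by radioimmunoassay. Duplicate points; IC50 by probit analysis.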
What is called IC50 is the concentration at which inhibition is half-maximal. Read a low IC50 as higher potency. Consider `Cc1c(O)c(C)c2sc(NCc3cccnc3)nc2c1C`, for which the half-inhibitory concentration (IC50) is < 100 nM.
On to `CCc1c(O)c(OC)c(Cc2cccnc2)c2nc(NC)sc12`, for which the half-inhibitory concentration (IC50) was < 100 nM.
Same read-out and setting: next, `CCNc1nc2c(C)c(C)c(O)c(Cc3cccnc3)c2s1`: < 100 nM; `CCNc1nc2c(C)c(Cc3cccnc3)c(O)c(C)c2s1`: 230 nM; `Cc1cc(O)c(C)c2sc(NCc3cccnc3)nc12`: < 100 nM.
The molecule `Cc1c(O)c2ccccc2c2nc(NCc3cccnc3)sc12` registered an IC50 of 1600 nM.
Take `CNc1nc2c(Cc3cccnc3)c(OC)c(O)c(C)c2s1`: the half-inhibitory concentration (IC50) stood at 170 nM.
Take `CCCNc1nc2c(Cc3cccnc3)c(C)c(O)c(C)c2s1.Cl.Cl`: the concentration for half-maximal inhibition (IC50) is < 100 nM.
In turn, `CNc1nc2c(C)c(Cc3cccnc3)c(O)c(C)c2s1.Cl.Cl` came in with an IC50 of 300 nM.

The target in the next test is T2, Thromboxane-A synthase (Rattus norvegicus, UniProt P49430).
T2 sequence (P49430 whole entry): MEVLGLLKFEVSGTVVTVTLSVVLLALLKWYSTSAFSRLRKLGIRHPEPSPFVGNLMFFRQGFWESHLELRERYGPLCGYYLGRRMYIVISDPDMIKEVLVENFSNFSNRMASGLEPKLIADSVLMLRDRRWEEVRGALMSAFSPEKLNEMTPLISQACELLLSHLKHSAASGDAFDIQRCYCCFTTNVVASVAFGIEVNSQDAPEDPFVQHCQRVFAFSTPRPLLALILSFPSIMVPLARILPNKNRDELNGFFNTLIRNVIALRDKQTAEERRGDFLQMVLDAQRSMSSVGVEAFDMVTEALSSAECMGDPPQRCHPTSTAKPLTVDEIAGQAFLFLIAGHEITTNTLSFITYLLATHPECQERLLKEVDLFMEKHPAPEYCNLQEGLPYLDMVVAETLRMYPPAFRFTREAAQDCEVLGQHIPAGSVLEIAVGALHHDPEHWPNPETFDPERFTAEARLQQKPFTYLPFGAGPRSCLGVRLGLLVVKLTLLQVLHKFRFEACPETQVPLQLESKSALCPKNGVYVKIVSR
The experiment in a line: Inhibitory activity against the production of thromboxane B2 (TXB2) in glycogen-induced peritoneal cells of rat. In kind it is functional. Summed up:
as §1
On to `Cc1c(O)c(C)c2sc(NCc3cccnc3)nc2c1C`, for which half-maximal inhibition (IC50) required 2000 nM.
`CCc1c(O)c(OC)c(Cc2cccnc2)c2nc(NC)sc12` returned an IC50 of 330 nM.
The molecule `CCNc1nc2c(C)c(C)c(O)c(Cc3cccnc3)c2s1` displayed an IC50 of 2000 nM.
The molecule `CCNc1nc2c(C)c(Cc3cccnc3)c(O)c(C)c2s1` showed an IC50 of 650 nM.
On the same count and under the same terms, next, `Cc1cc(O)c(C)c2sc(NCc3cccnc3)nc12`: 4400 nM; `Cc1c(O)c2ccccc2c2nc(NCc3cccnc3)sc12`: 4000 nM; `CNc1nc2c(Cc3cccnc3)c(OC)c(O)c(C)c2s1`: 1300 nM.
The molecule `CCCNc1nc2c(Cc3cccnc3)c(C)c(O)c(C)c2s1.Cl.Cl` yielded an IC50 of 90 nM.
For `CNc1nc2c(C)c(Cc3cccnc3)c(O)c(C)c2s1.Cl.Cl`, the IC50 was < 100 nM.

The next test relates to Rattus norvegicus. As to the kind of experiment: Tested for the ability to decrease lesion area in the colon of the TNB/ethanol-induced chronic colitis rats at the dosage of 100 mg/kg/day. Format: functional. Summed up:
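TNB/ethanol colitis rats dosed orally (0.5% MC suspension) once daily for 11 days from day 3, killed day 14. Ethanol-only group as baseline. Colonic MPO activity measured; lesion area (mm²/colon) by stereomicroscope. % inhibition = [1 − (test − ethanol)/(control − ethanol)] × 100. Mean ± SEM.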
By inhibition in vivo is commonly meant the percentage by which the read-out fell short of the control. The low end stands for a weak effect, the high end for a strong effect. `Cc1c(O)c(C)c2sc(NCc3cccnc3)nc2c1C` displayed an inhibition in vivo at 100 mg/kg/day of 81%.
Molecule `CCNc1nc2c(C)c(C)c(O)c(Cc3cccnc3)c2s1` displayed an inhibition in vivo at 100 mg/kg/day of 64%.
On the same count and under the same terms, next, `CCNc1nc2c(C)c(Cc3cccnc3)c(O)c(C)c2s1`: 48%; `Cc1cc(O)c(C)c2sc(NCc3cccnc3)nc12`: 71%.

Tested on in another test: not listed separately
As to the kind of experiment: Tested for inhibitory activity against thromboxane B2 (TXB2) in human platelets. Summed up:
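Washed human platelets (3 × 10⁸ cells/mL) in Tris-HCl-saline, pH 7.4, with 10 μM indomethacin. Preincubated 5 min at 25 °C with compound, PGH₂ (1 μg/mL) for 3 min at 25 °C, citrate/ethanol stop. TXB₂ in supernatant by radioimmunoassay. Duplicate points; IC50 by probit analysis.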
The molecule `CCNc1nc2c(C)c(C)c(O)c(Cc3cccnc3)c2s1` displayed an IC50 of 4300 nM.
As to `CCNc1nc2c(C)c(Cc3cccnc3)c(O)c(C)c2s1`, half-maximal inhibition (IC50) required 2300 nM.

Another test is filed under the species Homo sapiens. As to the kind of experiment: Tested for inhibitory activity against the production of leukotriene B4 (LTB4) in human whole blood. In kind it is functional, organism-based. Summed up: (§2)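 Heparinized (10 U/mL) fresh blood from healthy volunteers, 0.4 mL aliquots, preincubated 5 min at 37 °C with compound or vehicle (0.1% DMSO/0.1% BSA). A23187 (40 μM) added for 20 min. LTB₄, TXB₂, PGE₂ in plasma by radioimmunoassay. Duplicate points; IC50 by probit analysis.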
`CCNc1nc2c(C)c(C)c(O)c(Cc3cccnc3)c2s1` displayed an IC50 of 500 nM.

The species entered for the next test is Homo sapiens. The experiment in a line: Tested for inhibitory activity against the production of prostaglandin E2 (PGE2) in human whole blood. Format: functional, organism-based. Summed up:
as §2
Turning to `CCNc1nc2c(C)c(C)c(O)c(Cc3cccnc3)c2s1`, the IC50 is > 100000 nM.

The species entered for a further test is Homo sapiens. The experiment in a line: Tested for inhibitory activity against the production of thromboxane B2 (TXB2) in human whole blood. Format: functional, organism-based. Summed up:
as §2
As to `CCNc1nc2c(C)c(C)c(O)c(Cc3cccnc3)c2s1`, the concentration for half-maximal inhibition (IC50) came out at 34800 nM.

The next test has as its target T3, Thromboxane-A synthase (Homo sapiens, UniProt P24557).
T3 sequence (P24557 whole entry): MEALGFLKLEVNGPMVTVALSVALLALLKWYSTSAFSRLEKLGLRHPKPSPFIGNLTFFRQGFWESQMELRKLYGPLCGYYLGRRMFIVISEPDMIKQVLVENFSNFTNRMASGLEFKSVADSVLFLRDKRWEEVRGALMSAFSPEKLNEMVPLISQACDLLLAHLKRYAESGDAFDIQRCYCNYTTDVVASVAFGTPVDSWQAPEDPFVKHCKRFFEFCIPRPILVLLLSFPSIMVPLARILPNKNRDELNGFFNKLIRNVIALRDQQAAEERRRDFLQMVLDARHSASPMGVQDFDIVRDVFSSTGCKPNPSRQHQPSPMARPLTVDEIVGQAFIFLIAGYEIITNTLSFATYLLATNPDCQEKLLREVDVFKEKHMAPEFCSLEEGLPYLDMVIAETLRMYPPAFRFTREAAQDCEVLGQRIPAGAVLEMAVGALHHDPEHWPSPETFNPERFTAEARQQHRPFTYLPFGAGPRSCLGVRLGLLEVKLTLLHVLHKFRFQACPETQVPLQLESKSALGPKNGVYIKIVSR
The experiment in a line: Tested for inhibitory activity against thromboxane A2 (TXA2) synthetase in microsome of human platelets. Summed up:
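Platelet microsome fraction (105000g) resuspended in 50 mM Tris-HCl-saline, pH 7.4, with 10 μM indomethacin. 20 μg protein preincubated 5 min at 25 °C with compound, PGH₂ (1 μg/mL) for 1 min at 25 °C, citric acid/ethanol stop. TXB₂ by radioimmunoassay. Duplicate points; IC50 by probit analysis.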
`CCNc1nc2c(C)c(C)c(O)c(Cc3cccnc3)c2s1` showed a half-maximal inhibitory concentration (IC50) of 810 nM.
As for `CCNc1nc2c(C)c(Cc3cccnc3)c(O)c(C)c2s1`, the concentration for half-maximal inhibition (IC50) stood at 390 nM.

Tested on in another test: not listed separately
The experiment in a line: Tested for the suppression ratio, the difference between the amount of LTB4 produced in the test groups and the control group at the dosage of 100 mg/kg. Format: functional. Summed up:
(§3)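 Male F344 rats (9 weeks, fasted 2 days) given a single intracolonic dose of 30 mg TNB in 0.25 mL 50% ethanol. Day 7: one oral dose in 0.5% MC, or vehicle. Killed 6 h later; colon incubated with A23187 (2 μg/mL) in Tyrode, 15 min, 37 °C. Eicosanoids by radioimmunoassay. Suppression versus vehicle controls; mean ± SEM.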
For `CCNc1nc2c(C)c(C)c(O)c(Cc3cccnc3)c2s1`, the Suppression ratio was 89%.
On to `CCNc1nc2c(C)c(Cc3cccnc3)c(O)c(C)c2s1`, for which the Suppression ratio stood at 83%.

Tested on in a further test: not listed separately
As to the kind of experiment: Tested for the suppression ratio, the difference between the amount of PGE-2 produced in the test groups and the control group at the dosage of 100 mg/kg. In kind it is functional. Summed up:
as §3
Consider `CCNc1nc2c(C)c(C)c(O)c(Cc3cccnc3)c2s1`, for which the Suppression ratio is recorded as 41%.
On to `CCNc1nc2c(C)c(Cc3cccnc3)c(O)c(C)c2s1`, for which the Suppression ratio turned out to be 8%.

Tested on in a further test: not listed separately
The experiment in a line: Tested for the suppression ratio, the difference between the amount of TXB2 produced in the test groups and the control group at the dosage of 100 mg/kg. Format: functional. Summed up: as §3
Regarding `CCNc1nc2c(C)c(C)c(O)c(Cc3cccnc3)c2s1`, the Suppression ratio is reported as 53%.
Regarding `CCNc1nc2c(C)c(Cc3cccnc3)c(O)c(C)c2s1`, the Suppression ratio is given as 67%.

A further test concerns the target T1, Polyunsaturated fatty acid 5-lipoxygenase. As to the kind of experiment: Tested for inhibitory activity against 5-lipoxygenase in microsome of RBL-1 cells. In kind it is cell-based. Summed up: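 RBL-1 cells sonicated at 0 °C in 50 mM phosphate, pH 7.4, with 0.25 M sucrose and 1 mM EDTA. Homogenate preincubated 5 min at 37 °C with compound plus 2 mM glutathione, then arachidonic acid (0.2 mM) for 10 min at 37 °C. Formic acid stop, CHCl₃/MeOH extraction, 5-HETE by HPLC. Duplicate points; IC50 by probit analysis.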
`CCNc1nc2c(C)c(C)c(O)c(Cc3cccnc3)c2s1`: inhibition was half-maximal at 270 nM (IC50).

The target in the next test is Cyclooxygenase (Rattus norvegicus). As to the kind of experiment: Inhibitory activity against the production of prostaglandin E2 (PGE2) in glycogen-induced peritoneal cells of rat.
`CCc1c(O)c(OC)c(Cc2cccnc2)c2nc(NC)sc12`: the IC50 was > 100000 nM.
As to `CCNc1nc2c(C)c(C)c(O)c(Cc3cccnc3)c2s1`, the IC50 was > 100000 nM.
The same measure, in the same setting: as for `CCNc1nc2c(C)c(Cc3cccnc3)c(O)c(C)c2s1`, the figure is > 100000 nM; as for `Cc1c(O)c2ccccc2c2nc(NCc3cccnc3)sc12`, 5500 nM.
As for `CCCNc1nc2c(Cc3cccnc3)c(C)c(O)c(C)c2s1.Cl.Cl`, the IC50 is > 100000 nM.
Consider `CNc1nc2c(C)c(Cc3cccnc3)c(O)c(C)c2s1.Cl.Cl`, for which the IC50 is > 100000 nM.
